# Assay results from PubChem BioAssay AID602414 (Southern Research Specialized Biocontainment Screening …, 2012).
# Values joined by “and” are separate entries in the source; they are usually repeats but may differ in a detail not shown here. Identical values can stand only once. Active and inactive are the calls of the source.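 The calls were made as follows: active = viability under 80% at some tested dose in each replicate, a sign of cell toxicity; inconclusive = meets the active limit in only one replicate; inactive = the rest.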
# System: not listed separately
# Experiment: 5637 bladder carcinoma cell viability loss – set 5, cytotoxicity control for bacterial capsule biogenesis inhibitor project, dose response (AID 602414)
# Settings: Bladder 5637 cells viability, CellTiter-Glo, 72 h; at 150 µM (top of the series)
# Procedure, shortened: (§1)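 Material: bladder carcinoma 5637 cells; schedule: 72 h exposure; detection: CellTiter-Glo luminescence; evaluation: percent viability versus mean cell-only control, CC50 from curve fit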
row,Structure (SMILES),viability
1,O=C(Nc1nc2ccc(Br)cc2s1)c1cc(Br)c(Br)s1,110% (inactive)

# Same assay, conditions: Bladder 5637 cells viability, CellTiter-Glo, 72 h; at 300 µM (top of the series)
row,Structure (SMILES),viability
1,O=C(Nc1ccc2ncsc2c1)c1ccncc1,119% (inactive)

# System: Bladder 5637 cells viability, CellTiter-Glo, 72 h
# Experiment: as above
# Settings: not given
# Procedure, shortened: as §1
row,Structure (SMILES),CC50
1,CC(C)c1ccc(-c2cc(NC(=O)c3cccc(F)c3)c(C(=O)O)s2)cc1,37.5 µM
2,CCOc1ccc(-c2cc(NC(=O)c3c(F)cc(F)cc3F)c(C(=O)O)s2)cc1,76.6 µM
3,CCCCOc1ccc(-c2cc(NC(=O)c3ccc(Br)o3)c(C(=O)O)s2)cc1,43.4 µM
4,CCCCOc1ccc(-c2cc(NC(=O)c3c(F)cccc3F)c(C(=O)O)s2)cc1,42.6 µM
5,O=C(O)c1sc(-c2ccc(OCC(F)(F)F)cc2)cc1NC(=O)c1c(F)cccc1F,75.2 µM
6,O=S(=O)(Nc1nc2ccc(F)cc2s1)c1ccc(Br)s1,135 µM
7,O=C(Nc1ccnc(F)c1)c1ccc2ncsc2c1,119 µM
8,CCOc1ccc(-c2cc(NC(=O)c3c(F)cccc3C(F)(F)F)c(C(=O)O)s2)cc1,62 µM
9,COc1cccc2sc(NC(=O)c3ccc(Br)s3)nc12,24.4 µM
10,O=C(O)c1sc(-c2ccc(OCCC(F)(F)F)cc2)cc1NC(=O)c1c(F)cccc1F,68.4 µM
11,Cc1ccc(-c2cc(NC(=O)c3cc4ccccc4o3)c(C(=O)O)s2)cc1,94.6 µM
12,O=C(Nc1ccncc1)c1ccc2ncsc2c1,178 µM and 244 µM
13,CCCc1ccc(-c2cc(NC(=O)c3ccc(Br)o3)c(C(=O)O)s2)cc1,46.4 µM
14,CCCc1ccc(-c2cc(NC(=O)c3c(F)cc(F)cc3F)c(C(=O)O)s2)cc1,69.9 µM
15,CC(C)c1ccc(-c2cc(NC(=O)c3c(F)cccc3F)c(C(=O)O)s2)cc1,32.4 µM
16,CCOc1ccc(-c2cc(NC(=O)c3cccc(F)c3)c(C(=O)O)s2)cc1,55.6 µM
17,O=C(Nc1ccnc(Br)c1)c1ccc2ncsc2c1,136 µM
18,O=C(Nc1ncccc1O)c1ccc2ncsc2c1,159 µM
19,O=C(O)c1sc(-c2ccc(C(F)(F)F)cc2)cc1NC(=O)c1c(F)cccc1F,44.8 µM
20,O=C(Nc1cc(-c2ccccc2)sc1C(=O)O)c1ccc2c(c1)OCCO2,121 µM
21,O=C(O)c1sc(-c2ccc(C(F)(F)F)cc2)cc1NS(=O)(=O)c1ccc(Br)s1,45.2 µM
22,CN(C(=O)c1ccc2ncsc2c1)c1ccccc1,267 µM
23,COc1ccc(-c2cc(NC(=O)c3ccc(Br)o3)c(C(=O)O)s2)cc1,50.5 µM
24,O=C(Nc1cc(-c2ccc(OCCC(F)(F)F)cc2)sc1C(=O)O)c1ccc(Br)o1,41.7 µM
25,O=C(NCc1cc([N+](=O)[O-])ccc1O)c1cccnc1Sc1ccccc1Cl,51.9 µM
26,COc1cccc2sc(NCc3ccc(Br)s3)nc12,165 µM

row,Structure (SMILES),CC50
1,CC(C)c1ccc(-c2cc(NC(=O)c3ccc(Br)o3)c(C(=O)O)s2)cc1,50.4 µM
2,COc1ccc(-c2cc(NC(=O)c3cc4ccccc4o3)c(C(=O)O)s2)cc1,284 µM
3,O=C(Nc1cc(-c2ccc(C(F)(F)F)cc2)sc1C(=O)O)c1ccc(Br)s1,38.5 µM
4,O=C(ONc1ccc(N=NC(=O)c2ccccc2O)cc1)c1ccccc1,12.8 µM
5,COc1ccc2nc(NC(=O)c3cccs3)sc2c1,29.3 µM
6,CC(C)(C)c1ccc(-c2cc(NC(=O)c3cc4ccccc4o3)c(C(=O)O)s2)cc1,34.5 µM
7,CCOc1ccc(-c2cc(NC(=O)c3ccc(Br)o3)c(C(=O)O)s2)cc1,58.4 µM
8,CCOc1ccc(-c2cc(NC(=O)c3cc4ccccc4o3)c(C(=O)O)s2)cc1,193 µM
9,Cc1ccc(-c2cc(NC(=O)c3ccc(Br)o3)c(C(=O)O)s2)cc1,50.7 µM
10,CCOc1ccc(-c2cc(NC(=O)c3cccc(Cl)c3)c(C(=O)O)s2)cc1,43.6 µM
11,O=C(Nc1cc(-c2ccc(OCC(F)(F)F)cc2)sc1C(=O)O)c1ccc(Br)o1,50 µM
12,O=C(Nc1ccnc(Cl)c1)c1ccc2ncsc2c1,38.8 µM
13,COc1ccc2nc(NC(=O)c3ccco3)sc2c1,66.7 µM
14,O=C(Nc1cc(-c2ccc(OC(F)(F)F)cc2)sc1C(=O)O)c1cccc(F)c1,52.1 µM
15,O=C(O)c1sc(-c2ccc(OCCCC(F)(F)F)cc2)cc1NC(=O)c1c(F)cc(F)cc1F,54.7 µM
16,O=C(Nc1cc(-c2ccccc2)sc1C(=O)O)c1cccc(Cl)c1,35 µM
17,CC(C)(C)c1ccc(-c2cc(NC(=O)c3ccc(Br)s3)c(C(=O)O)s2)cc1,20.5 µM
18,CCCc1ccc(-c2cc(NC(=O)c3cc(Br)c(Br)o3)c(C(=O)O)s2)cc1,41 µM
19,CCCc1ccc(-c2cc(NC(=O)c3c(F)cccc3F)c(C(=O)O)s2)cc1,54.9 µM
20,CCCOc1ccc(-c2cc(NC(=O)c3c(F)cc(F)cc3F)c(C(=O)O)s2)cc1,85.6 µM
21,CC(C)c1ccc(-c2cc(NC(=O)c3ccc(Br)s3)c(C(=O)O)s2)cc1,33.1 µM
22,COc1ccc(-c2cc(NC(=O)c3c(F)cccc3F)c(C(=O)O)s2)cc1,53.3 µM
23,O=C(Nc1cc(-c2ccc(C(F)(F)F)cc2)sc1C(=O)O)c1cccc(F)c1,35.1 µM
24,O=C(O)c1sc(-c2ccc(OCCC(F)(F)F)cc2)cc1NC(=O)c1c(F)cc(F)cc1F,63.6 µM
25,CCOc1ccc(-c2cc(NC(=O)c3ccc(OC)c(OC)c3)c(C(=O)O)s2)cc1,61.8 µM
26,CC(C)c1ccc(-c2cc(NC(=O)c3cc4ccccc4o3)c(C(=O)O)s2)cc1,47.2 µM

row,Structure (SMILES),CC50
1,COc1ccc(-c2cc(NC(=O)c3cccc(F)c3)c(C(=O)O)s2)cc1,44.8 µM
2,O=C(O)c1sc(-c2ccc(OC(F)(F)F)cc2)cc1NC(=O)c1c(F)cccc1F,51 µM
3,Cc1ccc(-c2cc(NC(=O)c3ccc(Br)s3)c(C(=O)O)s2)cc1,66 µM
4,CCOc1ccc(-c2cc(NC(=O)c3c(F)cccc3F)c(C(=O)O)s2)cc1,42.1 µM and 51.6 µM
5,O=C(Nc1cc(-c2ccc(OC(F)(F)F)cc2)sc1C(=O)O)c1ccc(Br)o1,33.6 µM
6,O=S(=O)(Nc1nc2ccc(OC(F)(F)F)cc2s1)c1ccc(Br)s1,65.9 µM
7,CCCCOc1ccc(-c2cc(NC(=O)c3c(F)cc(F)cc3F)c(C(=O)O)s2)cc1,56.2 µM
8,O=C(Nc1cc(-c2ccc(OCCCC(F)(F)F)cc2)sc1C(=O)O)c1ccc(Br)o1,38.7 µM
9,Cc1ccc(-c2cc(NS(=O)(=O)c3ccc(Br)s3)cs2)cc1,94 µM
10,CC(C)(C)c1ccc(-c2cc(NC(=O)c3cccc(F)c3)c(C(=O)O)s2)cc1,21.1 µM
11,[N-]=[N+]=NCCOc1ccc(-c2cc(NC(=O)c3c(F)cccc3F)c(C(=O)O)s2)cc1,273 µM
12,O=C(Nc1cc(-c2ccccc2)sc1C(=O)O)c1cccs1,34.7 µM
13,O=C(O)c1sc(-c2ccc(OCC(F)(F)F)cc2)cc1NC(=O)c1c(F)cc(F)cc1F,161 µM
14,Cc1ccc(-c2cc(NC(=O)c3cccc(F)c3)c(C(=O)O)s2)cc1,43.9 µM
15,O=C(Nc1cc(-c2ccc(OC(F)(F)F)cc2)sc1C(=O)O)c1cc2ccccc2o1,40.6 µM
16,CCOc1ccc(-c2cc(NC(=O)c3ccc(Br)s3)c(C(=O)O)s2)cc1,49.7 µM
17,CC(C)(C)c1ccc(-c2cc(NC(=O)c3c(F)cccc3F)c(C(=O)O)s2)cc1,35.1 µM
18,CCCCOc1ccc(-c2cc(NC(=O)c3cc(Br)c(Br)o3)c(C(=O)O)s2)cc1,31.7 µM
19,O=C(Nc1ccncc1F)c1ccc2ncsc2c1,229 µM
20,O=C(Nc1cc(-c2ccccc2)sc1C(=O)O)c1ccc(Br)o1,53.3 µM
21,Cc1ccc(-c2cc(NC(=O)c3c(F)cccc3F)c(C(=O)O)s2)cc1,57.3 µM
22,O=C(O)c1sc(-c2ccc(OCCCC(F)(F)F)cc2)cc1NC(=O)c1c(F)cccc1F,241 µM
23,O=C(Nc1cc(-c2ccc(OCCCC(F)(F)F)cc2)sc1C(=O)O)c1cc(Br)c(Br)o1,26.6 µM and 251 µM
24,CCOc1ccc2nc(NC(=O)c3ccc(Br)s3)sc2c1,91.2 µM
25,O=C(Nc1cc(-c2ccc(C(F)(F)F)cc2)sc1C(=O)O)c1ccc(Br)o1,47.5 µM
26,O=C(Nc1cc(-c2ccc(C(F)(F)F)cc2)sc1C(=O)O)c1cc2ccccc2o1,72.1 µM
